The M2OR odorant receptor database

Experiments:
Conditions in all cases: stereoisomer not certain
OR5P3 (Homo sapiens) = target: T1, OR5P3 (Homo sapiens) (UniProt Q8WZ94)
T1 sequence (whole entry): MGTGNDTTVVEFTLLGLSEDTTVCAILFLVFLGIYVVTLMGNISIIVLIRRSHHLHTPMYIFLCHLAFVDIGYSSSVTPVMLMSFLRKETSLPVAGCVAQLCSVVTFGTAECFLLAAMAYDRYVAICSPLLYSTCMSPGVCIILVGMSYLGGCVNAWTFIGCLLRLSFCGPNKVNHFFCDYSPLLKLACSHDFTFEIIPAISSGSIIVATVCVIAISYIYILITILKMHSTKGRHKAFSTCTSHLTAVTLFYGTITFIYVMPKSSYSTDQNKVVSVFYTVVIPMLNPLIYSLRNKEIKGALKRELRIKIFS
Method in brief: (§1)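 Values were gathered from published papers (main text and supplementary material), with extra details requested from the original authors when needed, and checked for typos and inconsistencies. Each receptor–molecule pair is called responsive (active) if the original authors judged the measured signal statistically different from baseline, and non-responsive (inactive) otherwise. Assay methods varied by source, often transient mammalian cell-line luciferase assays. Recorded details include cell line, G-protein, co-transfected protein and tags.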

OR5P3 L301R = tested on: OR5P3 L301R
Chain of OR5P3 L301R (as listed by the source, stated change not applied): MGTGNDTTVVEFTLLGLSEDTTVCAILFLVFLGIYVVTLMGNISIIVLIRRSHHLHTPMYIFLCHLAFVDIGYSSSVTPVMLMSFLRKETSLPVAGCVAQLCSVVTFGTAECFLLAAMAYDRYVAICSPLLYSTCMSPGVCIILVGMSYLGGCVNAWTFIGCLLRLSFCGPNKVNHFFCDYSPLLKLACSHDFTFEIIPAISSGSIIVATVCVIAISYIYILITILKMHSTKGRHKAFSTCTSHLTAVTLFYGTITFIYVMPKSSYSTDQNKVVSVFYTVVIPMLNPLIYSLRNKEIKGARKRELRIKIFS
Method in brief: as §1

OR5R1 C122R S128G F184L = tested on: OR5R1 C122R S128G F184L
Method in brief: as §1

OR5T1 (Homo sapiens) = OR5T1 (Homo sapiens) (UniProt Q8NG75)
Chain of OR5T1 (Homo sapiens) (Q8NG75 whole entry): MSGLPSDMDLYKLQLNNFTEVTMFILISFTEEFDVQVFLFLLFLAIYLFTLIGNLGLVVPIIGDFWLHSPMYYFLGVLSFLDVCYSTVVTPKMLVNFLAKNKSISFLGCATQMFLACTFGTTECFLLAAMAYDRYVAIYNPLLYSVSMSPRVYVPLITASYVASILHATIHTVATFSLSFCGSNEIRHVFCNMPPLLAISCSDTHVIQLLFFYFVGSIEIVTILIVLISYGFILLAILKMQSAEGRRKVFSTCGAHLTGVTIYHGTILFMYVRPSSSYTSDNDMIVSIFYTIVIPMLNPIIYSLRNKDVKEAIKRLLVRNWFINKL
Method in brief: as §1

OR5T2 (Homo sapiens) = OR5T2 (Homo sapiens) (UniProt Q8NGG2)
Chain of OR5T2 (Homo sapiens) (Q8NGG2 whole entry): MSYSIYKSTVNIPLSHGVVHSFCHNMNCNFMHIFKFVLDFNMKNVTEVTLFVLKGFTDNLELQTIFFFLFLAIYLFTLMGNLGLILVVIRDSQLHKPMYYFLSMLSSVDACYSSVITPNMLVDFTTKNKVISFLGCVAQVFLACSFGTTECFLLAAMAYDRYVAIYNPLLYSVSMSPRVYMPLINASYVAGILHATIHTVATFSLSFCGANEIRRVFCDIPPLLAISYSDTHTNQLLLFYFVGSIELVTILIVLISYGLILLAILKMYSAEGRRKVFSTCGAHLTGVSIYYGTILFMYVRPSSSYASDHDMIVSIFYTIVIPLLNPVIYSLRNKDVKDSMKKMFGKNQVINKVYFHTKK
Method in brief: as §1

OR5T2 S4G = tested on: OR5T2 S4G
Chain of OR5T2 S4G (as listed by the source): as the sequence (Q8NGG2 whole entry) above, with S4G counted along it
Method in brief: as §1

OR5T3 (Homo sapiens) = OR5T3 (Homo sapiens) (UniProt Q8NGG3)
Chain of OR5T3 (Homo sapiens) (Q8NGG3 whole entry): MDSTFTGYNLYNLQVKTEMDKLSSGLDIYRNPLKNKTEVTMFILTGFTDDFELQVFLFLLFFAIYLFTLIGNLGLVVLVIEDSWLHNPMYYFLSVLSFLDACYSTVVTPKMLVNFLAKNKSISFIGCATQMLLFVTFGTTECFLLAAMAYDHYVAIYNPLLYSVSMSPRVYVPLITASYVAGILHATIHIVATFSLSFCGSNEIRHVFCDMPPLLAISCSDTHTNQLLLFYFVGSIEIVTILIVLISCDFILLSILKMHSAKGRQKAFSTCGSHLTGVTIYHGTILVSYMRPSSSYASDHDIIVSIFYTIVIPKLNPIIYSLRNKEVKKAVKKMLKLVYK
Method in brief: as §1

OR5V1 (Homo sapiens) = OR5V1 (Homo sapiens) (UniProt Q9UGF6)
Chain of OR5V1 (Homo sapiens) (Q9UGF6 whole entry): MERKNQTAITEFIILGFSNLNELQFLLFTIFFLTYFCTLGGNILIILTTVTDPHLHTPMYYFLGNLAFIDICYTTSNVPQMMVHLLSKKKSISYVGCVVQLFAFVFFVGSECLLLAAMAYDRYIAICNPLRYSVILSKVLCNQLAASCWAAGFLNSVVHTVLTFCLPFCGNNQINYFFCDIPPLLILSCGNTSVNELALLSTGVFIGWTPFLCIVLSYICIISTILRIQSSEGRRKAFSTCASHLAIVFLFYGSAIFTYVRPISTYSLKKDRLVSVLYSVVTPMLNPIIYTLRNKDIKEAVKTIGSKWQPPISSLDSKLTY
Method in brief: as §1

OR5W2 (Homo sapiens) = OR5W2 (Homo sapiens) (UniProt Q8NH69)
Chain of OR5W2 (Homo sapiens) (Q8NH69 whole entry): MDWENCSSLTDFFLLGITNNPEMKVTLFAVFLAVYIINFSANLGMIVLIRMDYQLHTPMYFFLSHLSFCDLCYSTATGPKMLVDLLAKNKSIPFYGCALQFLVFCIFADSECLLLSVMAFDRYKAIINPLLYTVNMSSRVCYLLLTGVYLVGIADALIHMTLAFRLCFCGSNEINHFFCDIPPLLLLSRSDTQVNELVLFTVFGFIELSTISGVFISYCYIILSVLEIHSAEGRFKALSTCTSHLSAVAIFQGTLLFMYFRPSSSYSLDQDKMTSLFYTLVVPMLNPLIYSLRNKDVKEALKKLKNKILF
Method in brief: as §1

OR5W2 R189C = tested on: OR5W2 R189C
Chain of OR5W2 R189C (as listed by the source, stated change not applied): as the sequence (Q8NH69 whole entry) above, with R189C counted along it
Method in brief: as §1

OR6A2 (Homo sapiens) = OR6A2 (Homo sapiens) (UniProt O95222)
Chain of OR6A2 (Homo sapiens) (O95222 whole entry): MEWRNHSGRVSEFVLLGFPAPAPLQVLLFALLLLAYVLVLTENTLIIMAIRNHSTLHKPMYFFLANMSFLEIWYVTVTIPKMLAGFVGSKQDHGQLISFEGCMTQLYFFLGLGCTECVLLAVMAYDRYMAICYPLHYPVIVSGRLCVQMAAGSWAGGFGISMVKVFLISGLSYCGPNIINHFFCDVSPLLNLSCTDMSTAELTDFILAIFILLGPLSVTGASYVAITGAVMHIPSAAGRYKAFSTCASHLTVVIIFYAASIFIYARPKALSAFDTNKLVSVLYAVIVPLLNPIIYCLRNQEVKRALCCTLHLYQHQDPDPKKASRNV
Method in brief: as §1

OR6A2 I50V = tested on: OR6A2 I50V
Chain of OR6A2 I50V (as listed by the source, stated change not applied): as the sequence (O95222 whole entry) above, with I50V counted along it
Method in brief: as §1

OR6B1 (Homo sapiens) = OR6B1 (Homo sapiens) (UniProt O95007)
Chain of OR6B1 (Homo sapiens) (O95007 whole entry): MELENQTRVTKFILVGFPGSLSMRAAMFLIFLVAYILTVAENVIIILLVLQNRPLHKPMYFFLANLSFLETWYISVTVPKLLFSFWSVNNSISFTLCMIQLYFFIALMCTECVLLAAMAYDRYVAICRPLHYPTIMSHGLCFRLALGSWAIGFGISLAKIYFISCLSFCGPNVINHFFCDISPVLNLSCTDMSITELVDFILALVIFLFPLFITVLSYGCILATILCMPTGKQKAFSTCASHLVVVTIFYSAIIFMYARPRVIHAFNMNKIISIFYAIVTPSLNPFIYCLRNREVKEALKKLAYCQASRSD
Method in brief: as §1

OR6B2 (Homo sapiens) = OR6B2 (Homo sapiens) (UniProt Q6IFH4)
Chain of OR6B2 (Homo sapiens) (Q6IFH4 whole entry): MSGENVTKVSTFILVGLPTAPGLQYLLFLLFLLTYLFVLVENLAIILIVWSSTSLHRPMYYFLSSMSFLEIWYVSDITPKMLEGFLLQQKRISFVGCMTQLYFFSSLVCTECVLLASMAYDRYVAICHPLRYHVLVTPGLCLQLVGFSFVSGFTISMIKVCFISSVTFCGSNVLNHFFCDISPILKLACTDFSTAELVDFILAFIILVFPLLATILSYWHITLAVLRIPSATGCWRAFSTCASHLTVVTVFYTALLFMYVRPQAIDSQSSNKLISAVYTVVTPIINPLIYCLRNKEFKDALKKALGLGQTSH
Method in brief: as §1

OR6B2 R122C C179R = tested on: OR6B2 R122C C179R
Method in brief: as §1

OR6B3 (Homo sapiens) = OR6B3 (Homo sapiens) (UniProt Q8NGW1)
Chain of OR6B3 (Homo sapiens) (Q8NGW1 whole entry): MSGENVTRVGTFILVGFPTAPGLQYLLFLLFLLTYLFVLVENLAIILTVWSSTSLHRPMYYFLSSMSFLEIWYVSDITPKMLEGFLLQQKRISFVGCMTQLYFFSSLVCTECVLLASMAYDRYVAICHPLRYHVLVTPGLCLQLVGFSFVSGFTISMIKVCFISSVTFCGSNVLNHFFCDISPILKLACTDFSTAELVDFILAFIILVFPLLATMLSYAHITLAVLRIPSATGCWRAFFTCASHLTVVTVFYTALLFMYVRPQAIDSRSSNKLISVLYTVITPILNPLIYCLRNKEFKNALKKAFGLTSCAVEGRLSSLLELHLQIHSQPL
Method in brief: as §1

OR6B3 T48I R131C = tested on: OR6B3 T48I R131C
Method in brief: as §1

OR6C1 (Homo sapiens) = OR6C1 (Homo sapiens) (UniProt Q96RD1)
Chain of OR6C1 (Homo sapiens) (Q96RD1 whole entry): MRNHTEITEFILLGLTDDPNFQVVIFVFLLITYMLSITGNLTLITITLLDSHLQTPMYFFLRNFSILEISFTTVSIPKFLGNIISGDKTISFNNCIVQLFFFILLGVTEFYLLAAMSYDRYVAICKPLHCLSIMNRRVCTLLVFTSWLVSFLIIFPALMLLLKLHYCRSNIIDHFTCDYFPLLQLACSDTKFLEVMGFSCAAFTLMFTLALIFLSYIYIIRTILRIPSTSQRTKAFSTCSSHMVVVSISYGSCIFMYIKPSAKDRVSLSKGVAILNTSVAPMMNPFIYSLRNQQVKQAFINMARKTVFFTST
Method in brief: as §1

OR6C1 C130Y H165D V246I = tested on: OR6C1 C130Y H165D V246I
Method in brief: as §1

OR6C2 (Homo sapiens) = OR6C2 (Homo sapiens) (UniProt Q9NZP2)
Chain of OR6C2 (Homo sapiens) (Q9NZP2 whole entry): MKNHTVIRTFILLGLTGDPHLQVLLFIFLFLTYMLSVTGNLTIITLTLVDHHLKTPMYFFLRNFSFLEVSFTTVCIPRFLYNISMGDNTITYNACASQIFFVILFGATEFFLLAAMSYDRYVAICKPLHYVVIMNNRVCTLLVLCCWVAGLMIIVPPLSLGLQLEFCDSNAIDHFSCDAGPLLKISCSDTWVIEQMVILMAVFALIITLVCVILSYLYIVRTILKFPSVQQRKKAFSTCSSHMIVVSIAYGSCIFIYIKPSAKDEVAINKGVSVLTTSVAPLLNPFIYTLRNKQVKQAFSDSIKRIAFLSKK
Method in brief: as §1

Measured: odorant receptor agonist call

CCC1CCC(=O)O1 (stereo not given)
inactive: OR5P3 (Homo sapiens)

C=CCOC(=O)Cc1ccccc1
inactive: all assays above

Cc1c([N+](=O)[O-])c(C)c([N+](=O)[O-])c(C(C)(C)C)c1[N+](=O)[O-]
not listed: OR5P3 L301R | OR5R1 C122R S128G F184L | OR5T2 S4G | OR5W2 R189C | OR6A2 I50V | OR6B2 R122C C179R | OR6B3 T48I R131C | OR6C1 C130Y H165D V246I
inactive: all other assays above

C=CCc1ccccc1
inactive: OR5P3 (Homo sapiens)

O=c1cc(O)c2ccccc2o1
inactive: OR5P3 (Homo sapiens)
